According to ChEMBL document CHEMBL5038610, “Ligand-based rational design, synthesis and evaluation of novel potential chemical chaperones for opsin” (Eur J Med Chem, 2021):
Activity calls are given as the source filed them. The calls are words filed in the database; no cut-off is given here.

Key:
U2OS [1] = test: Effect on His-tagged human P23H rhodopsin expressed in U2OS cells assessed as increase localization of P23H rhodopsin using […] as substrate at 17 to 20 uM incubated for overnight and measured by immunofluorescence microscopy analysis; type: functional, cell-based; conditions: dose 17-20 µM, time 12.0 hrs
How it was run: (§1)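 U2OS cells stably carrying C-terminal His-tagged human P23H rhodopsin, grown on polylysine coverslips. Incubated overnight in the dark with 1 μg/mL tetracycline plus compound at 17 or 20 μM (DMSO ≤0.1%); 9-cis-retinal at 5 μM serves as control. Cells fixed in 4% PFA. Surface rhodopsin stained with RetP1 before permeabilisation, total rhodopsin with anti-His after 0.1% Triton. Epifluorescence imaging, 3 independent experiments.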

Bos taurus = species: Bos taurus; test: Binding affinity to bovine opsin assessed as rate constant preincubated for 30 mins followed by […] addition and measured after 30 mins by UV-visible spectra method; conditions: time 60.0 min
How it was run: (§2)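 Opsin from bovine rod outer segments diluted to ~20-25 μM in PBS with 1% N-dodecyl-β-maltoside. Bleached with 532 nm green light, then pre-incubated with compound for 30 min at room temperature. 9-cis-retinal added, equimolar to opsin. Isorhodopsin formation read at 485 nm over 0–29 min. One-phase association fit gives the pseudo-first-order k, compared with DMSO vehicle. At least three repeats.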

HepG2 = test: Cytotoxicity against human HepG2 cells assessed as reduction in cell viability at 25 uM measured after 24 hrs by Cell-titre blue assay; type: toxicity, cell-based; conditions: hepg2, 24 h
How it was run: (§3)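 HepG2 (DMEM) or ARPE-19 (DMEM/F12) cells seeded at 1 × 10⁴ per well. Next day given medium with 2% FBS and 1 g/L glucose containing 25 μM compound, for 24 h at 37 °C. CellTiter Blue then added for 4 h; fluorescence read at 560/590 nm. Viability expressed as % of DMSO-treated cells; at least three independent measurements.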

ARPE-19 = test: Cytotoxicity against human ARPE-19 cells assessed as reduction in cell viability at 25 uM measured after 24 hrs by Cell-titre blue assay; type: toxicity, cell-based; conditions: arpe-19, 24 h; how it was run: as §3
U2OS [2] = test: Effect on His-tagged human P23H rhodopsin expressed in U2OS cells assessed as increase localization of P23H rhodopsin using […] as substrate at 17 uM incubated for overnight and measured by immunofluorescence microscopy analysis; type: cell-based; conditions: time 12.0 hrs; how it was run: as §1
Rhodopsin (Bos taurus) = Rhodopsin (Bos taurus) (UniProt P02699); test: Binding affinity to bovine rhodopsin assessed as rate constant preincubated for 30 mins followed by […] addition and measured after 30 mins by UV-visible spectra method; conditions: time 60.0 min; how it was run: as §2
[3] = Half life of compound; type: physicochemical

Sequence of Rhodopsin (Bos taurus) (P02699 whole entry): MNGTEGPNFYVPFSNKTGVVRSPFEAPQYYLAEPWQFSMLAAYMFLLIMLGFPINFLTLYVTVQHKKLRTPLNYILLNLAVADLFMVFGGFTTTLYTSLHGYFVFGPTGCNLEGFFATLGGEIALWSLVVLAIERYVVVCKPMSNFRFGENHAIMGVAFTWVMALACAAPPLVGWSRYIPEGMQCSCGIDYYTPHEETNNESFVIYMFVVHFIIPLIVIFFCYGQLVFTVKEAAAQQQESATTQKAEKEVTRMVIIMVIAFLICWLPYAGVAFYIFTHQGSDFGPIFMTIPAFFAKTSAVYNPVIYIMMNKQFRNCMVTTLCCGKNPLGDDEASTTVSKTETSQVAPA

SMILES	Activity (U2OS [1])	K (Bos taurus)	Activity (HepG2)	Activity (ARPE-19)	other results
Cc1cccc(C)c1C(=O)N1CCN(c2ccc(C(=O)O)cc2)CC1	Active				
O=Cc1ccc(N2CCN(C(=O)c3cc(C(F)(F)F)cc(C(F)(F)F)c3)CC2)cc1	Active	0.41 min⁻¹	Non-Toxic	Non-Toxic	
CC1=C(CNc2ccc(C#N)cc2)C(C)(C)CCC1		0.31 min⁻¹	25%		Activity (U2OS [2]): Active
O=Cc1ccc(COC(=O)c2cc(C(F)(F)F)cc(C(F)(F)F)c2)cc1			Non-Toxic	Non-Toxic	Activity (U2OS [2]): Active; K (Rhodopsin (Bos taurus)): 0.44 min⁻¹
O=C(O)c1ccc(COC(=O)c2cc(C(F)(F)F)cc(C(F)(F)F)c2)cc1			Non-Toxic	Non-Toxic	Activity (U2OS [2]): Active; K (Rhodopsin (Bos taurus)): 0.62 min⁻¹
CC1=C(/C=C/C(C)N2CCc3cc(C=O)ccc3C2)C(C)(C)CCC1 (stereo unspecified)			Non-Toxic	Non-Toxic	
CC1=C(/C=C/C(=O)N2CCC(NC=O)CC2)C(C)(C)CCC1	Active				
Cc1cccc(C)c1NC(=O)/C=C/c1ccc(C=O)cc1	Active		Non-Toxic	Non-Toxic	
CC1=C(/C=C/C(=O)N2CCC(C#N)CC2)C(C)(C)CCC1		0.63 min⁻¹	50%		
Cc1cccc(C)c1-c1ccc(CNc2ccc(C(N)=O)cc2)o1		0.61 min⁻¹			
CC(=O)/C=C/C1=C(C)CCCC1(C)C [BETA-IONONE]		0.2 min⁻¹	Non-Toxic	Non-Toxic	half-life [3]: 3.6 min
Cc1cccc(C)c1N1CCN(C(=O)c2ccc(C#N)cc2)CC1	Active				
C=CC(=O)Nc1ccc(NC(=O)c2c(C)cccc2C)cc1	Active				
NC(=O)c1ccc(N2CCN(C(=O)c3cc(C(F)(F)F)cc(C(F)(F)F)c3)CC2)cc1	Active	0.62 min⁻¹	Non-Toxic	Non-Toxic	
Cc1cccc(C)c1/C=C/C(=O)NCc1ccc(C(=O)O)cc1	Active				
C=C(C(=O)Nc1ccc(NC(=O)c2c(C)cccc2C)cc1)C(F)(F)F	Active				
Cc1cccc(C)c1N1CCN(C(=O)c2ccc(C(N)=O)cc2)CC1			Non-Toxic	Non-Toxic	
O=Cc1ccc(C(=O)N2CCN(c3cc(C(F)(F)F)cc(C(F)(F)F)c3)CC2)cc1	Active	0.64 min⁻¹	Non-Toxic	Non-Toxic	
CC1=C(/C=C/C(=O)N2CCC(C(N)=O)CC2)C(C)(C)CCC1	Active				
CC1=C(CNc2ccc(C(N)=O)cc2)C(C)(C)CCC1	Active	0.59 min⁻¹			
CC1=C(CNc2ccc(C(=O)O)cc2)C(C)(C)CCC1	Active				
C=CC(=O)Nc1ccc(CNC(=O)c2c(C)cccc2C)cc1		0.62 min⁻¹	Non-Toxic	Non-Toxic	
C=CC(=O)Nc1ccc(NC(=O)c2cc(C(F)(F)F)cc(C(F)(F)F)c2)cc1	Active				
